In ChEMBL document CHEMBL1152791, “New poly(ADP-ribose) polymerase-1 inhibitors with antioxidant activity based on 4-carboxamidobenzimidazole-2-ylpyrroline and -tetrahydropyridine nitroxides and their precursors” (J Med Chem, 2009):
Calls of active or inactive are those of the source. No cut-off for these calls is given here.

Assays:
[1] = test system: WRL68; experiment: Inhibition of H2O2-induced cell death in human WRL68 cells after 3 hrs by MTT assay; assay type: functional, cell-based; conditions: WRL68, 3 h
In short: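 WRL-68 cells (ATCC) were grown in DMEM with 10% fetal calf serum at 37 °C and 5% CO2, seeded at 2.5 × 10⁴ cells/well and left overnight. They were then exposed to 0.3 mM H2O2 alone or with 0.02–10 µM compound for 3 h, then 0.5% MTT for 3 h. Formazan was dissolved in acidic isopropanol and read at 550 nm. Runs used ≥6 parallels and were repeated 3 times. IC50 is the concentration (µM) halving H2O2-induced death.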

[2] = target: Poly [ADP-ribose] polymerase 1 (Rattus norvegicus, UniProt P27008); experiment: (§1) Inhibition of rat liver PARP1 by scintillation counting
[3] = Antioxidant activity assessed as hydroxyl radical scavenging activity by fenton reaction; assay type: functional
In short: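 Fenton-type hydroxyl radical generation in 2.5 mL of 20 mM potassium phosphate pH 6.8 with 0.1 mM benzoic acid, 0.1 mM H2O2 and 20 µM Fe2+-EDTA. Hydroxybenzoic acid formation followed by fluorescence (ex 305 nm, em 407 nm). IC50 is the concentration (µM) halving the rate of benzoic acid hydroxylation.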

[4] = target: Poly [ADP-ribose] polymerase 1 (Rattus norvegicus) (UniProt P27008); experiment: as §1
[5] = test system: Rattus norvegicus; experiment: Metabolic stability in Wistar rat assessed as 2-(1-oxyl-2,2,6,6-tetramethyl-1,2,3,6-tetrahydropyridin-4-yl)-1H-benzimidazol-4-carboxylic acid amide radical level in urine at 8 mg/kg, ip after 4 hrs by EPR spectroscopy; assay type: ADME, organism-based; set-up: dose 8 mg/kg, route intraperitoneal; conditions: in vivo
In short: (§2)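 Male Wistar rats (290–350 g, n = 3/group) were housed singly in metabolic cages and given a single ip dose of the HCl salt dissolved in 1.0 mL 0.9% NaCl. Urine was collected before dosing and from injection to 4 h. Untreated urine was measured by X-band EPR in 50 µL glass capillaries to give the radical concentration.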

[6] = test system: Rattus norvegicus; experiment: Metabolic stability in Wistar rat assessed as 2-(1-oxyl-2,2,6,6-tetramethyl-1,2,3,6-tetrahydropyridin-4-yl)-1H-benzimidazol-4-carboxylic acid amide radical level in urine at 8 mg/kg, ip after 4 hrs by EPR spectroscopy in presence of PbO2; assay type: ADME, organism-based; set-up: dose 8 mg/kg, route intraperitoneal; conditions: in vivo
In short: (§3)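 Male Wistar rats (290–350 g, n = 3/group) were housed singly in metabolic cages and given a single ip dose of the HCl salt in 1.0 mL 0.9% NaCl. For urine collected from 0 to 4 h, 50 mg PbO2 was added per 1 mL, vortexed 1 min and left 10 min. This oxidizes hydroxylamine to nitroxide. A 50 µL portion of supernatant was then measured by X-band EPR.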

[7] = test system: Rattus norvegicus; experiment: Metabolic stability in Wistar rat assessed as nitroxide metabolite level in urine at 8 mg/kg, ip after 4 hrs by EPR spectroscopy; assay type: ADME, organism-based; set-up: dose 8 mg/kg, route intraperitoneal; conditions: in vivo; in short: as §2
[8] = test system: Rattus norvegicus; experiment: Metabolic stability in Wistar rat assessed as nitroxide metabolite level in urine at 8 mg/kg, ip after 4 hrs by EPR spectroscopy in presence of PbO2; assay type: ADME, organism-based; set-up: dose 8 mg/kg, route intraperitoneal; conditions: in vivo; in short: as §3
[9] = Toxicity in ip dosed C57BL/6 mouse assessed as mortality measured every 24 hrs for 14 days; assay type: organism-based; conditions: in vivo
In short: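 C57BL/6 mice, groups of eight, given a single intraperitoneal injection of […]. Animals were watched for respiratory, digestive and neurological changes. Deaths were counted every 24 h for 14 days. Animals were kept under standard conditions with tap water and chow ad libitum.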

Poly [ADP-ribose] polymerase 1 (Rattus norvegicus), sequence (P27008 whole entry): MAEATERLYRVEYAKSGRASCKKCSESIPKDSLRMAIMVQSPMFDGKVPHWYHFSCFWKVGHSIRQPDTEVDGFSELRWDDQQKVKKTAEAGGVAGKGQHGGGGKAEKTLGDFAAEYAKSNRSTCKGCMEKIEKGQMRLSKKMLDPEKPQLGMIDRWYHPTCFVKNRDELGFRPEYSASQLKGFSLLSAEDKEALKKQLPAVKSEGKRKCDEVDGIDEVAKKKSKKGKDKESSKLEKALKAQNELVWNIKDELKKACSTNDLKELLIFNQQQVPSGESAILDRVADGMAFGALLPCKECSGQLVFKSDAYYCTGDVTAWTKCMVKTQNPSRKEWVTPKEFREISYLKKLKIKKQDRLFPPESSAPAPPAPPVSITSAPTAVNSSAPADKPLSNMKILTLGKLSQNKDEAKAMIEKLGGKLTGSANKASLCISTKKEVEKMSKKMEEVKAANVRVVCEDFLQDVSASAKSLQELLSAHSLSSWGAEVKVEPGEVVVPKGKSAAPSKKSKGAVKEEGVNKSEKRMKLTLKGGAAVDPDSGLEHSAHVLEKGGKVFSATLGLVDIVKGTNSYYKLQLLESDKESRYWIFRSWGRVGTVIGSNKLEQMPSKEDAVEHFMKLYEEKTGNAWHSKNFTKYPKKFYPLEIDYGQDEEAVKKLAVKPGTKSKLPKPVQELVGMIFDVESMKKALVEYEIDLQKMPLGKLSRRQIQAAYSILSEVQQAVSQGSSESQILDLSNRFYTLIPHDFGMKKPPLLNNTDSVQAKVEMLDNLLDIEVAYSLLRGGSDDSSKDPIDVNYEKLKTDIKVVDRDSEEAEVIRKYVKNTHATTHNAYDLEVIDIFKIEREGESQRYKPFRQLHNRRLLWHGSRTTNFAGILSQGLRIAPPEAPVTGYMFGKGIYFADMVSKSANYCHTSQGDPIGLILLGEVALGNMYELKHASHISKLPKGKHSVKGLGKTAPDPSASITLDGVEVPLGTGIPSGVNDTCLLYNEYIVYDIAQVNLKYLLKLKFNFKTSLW
Poly [ADP-ribose] polymerase 1, sequence (P27008 whole entry): as above

IC50 [3]	SMILES	IC50 [1]	IC50 [2]	further results
45 µM	CC1(C)C=C(c2nc3cc(C(N)=O)ccc3[nH]2)CC(C)(C)N1			Activity [4]: inactive
1.8 µM	CC1(C)C=C(Cn2cnc3c(C(N)=O)cccc32)C(C)(C)N1O	1.99 µM	10 µM	
3.8 µM	COc1cc(-c2nc3c(C(N)=O)cccc3[nH]2)ccc1OCC1=CC(C)(C)NC1(C)C	0.101 µM		
0.38 µM	CC1(C)NC(C)(C)C(c2nc3c(C(N)=O)cccc3[nH]2)=C1c1ccccc1	3.98 µM		
180 µM	CC1(C)C=C(CSc2nc3c(C(N)=O)cccc3[nH]2)CC(C)(C)N1O	12.7 µM	5 µM	
9.6 µM	CC1(C)C=C(c2nc3c(C(N)=O)cccc3[nH]2)CC(C)(C)N1O	15.6 µM	0.026 µM	Activity [5]: 0.7 nM; Activity [6]: 1.7 nM
113 µM	CON1C(C)(C)C=C(c2nc3c(C(N)=O)cccc3[nH]2)C1(C)C	0.0094 µM		
	CC1(C)C=C(c2nc3c(C(N)=O)cccc3[nH]2)CC(C)(C)N1O.Cl			Activity [7]: 87 nM; Activity [8]: 116 nM
2.3 µM	CC(C)NC(=O)c1cccc2[nH]c(C3=CC(C)(C)NC3(C)C)nc12	56.7 µM	10 µM	
170 µM	CC1(C)C=C(c2nc3cc(C(N)=O)ccc3[nH]2)CC(C)(C)N1O	28.3 µM		Activity [4]: inactive
350 µM	CC1(C)C=C(CSc2nc3c(C(N)=O)cccc3[nH]2)CC(C)(C)N1	5.57 µM	4 µM	
81 µM	CC(=O)N1C(C)(C)C=C(c2nc3c(C(N)=O)cccc3[nH]2)C1(C)C	3.15 µM		
13.4 µM	CC1(C)NC(C)(C)C(c2nc3c(C(N)=O)cccc3[nH]2)=C1c1cccc(C(F)(F)F)c1	32 µM		
10.5 µM	CC1(C)NC(C)(C)c2sc(-c3nc4c(C(N)=O)cccc4[nH]3)cc21	6.92 µM		
73 µM	CN1C(C)(C)C=C(c2nc3c(C(N)=O)cccc3[nH]2)C1(C)C	0.095 µM		
3.4 µM	CC1(C)NC(C)(C)C(c2nc3c(C(N)=O)cccc3[nH]2)=C1Br	3.51 µM		
4.5 µM	CC1(C)C=C(c2ccc(-c3nc4c(C(N)=O)cccc4[nH]3)cc2)C(C)(C)N1	0.341 µM		
200 µM	CC1(C)C=C(CSc2nc3c(C(N)=O)cccc3[nH]2)C(C)(C)N1	3.14 µM	3 µM	
5.3 µM	CC1(C)NC(C)(C)C(c2cccc3c2oc2ccccc23)=C1c1nc2c(C(N)=O)cccc2[nH]1	0.324 µM	1.8 µM	
5.5 µM	CC1(C)C=C(c2nc3ccccc3[nH]2)CC(C)(C)N1			Activity [4]: inactive
2.1 µM	CC(C)NC(=O)c1cccc2[nH]c(C3=CC(C)(C)N(O)C3(C)C)nc12	3.35 µM	10 µM	
200 µM	CC1(C)C=C(CSc2nc3c(C(N)=O)cccc3[nH]2)C(C)(C)N1O	20.9 µM	6 µM	
4.3 µM	CC1(C)C=C(COc2ccc(-c3nc4c(C(N)=O)cccc4[nH]3)cc2)C(C)(C)N1	1.61 µM		
0.9 µM	COC(=O)[C@@H]1[C@@H](c2nc3c(C(N)=O)cccc3[nH]2)C(C)(C)N(O)C1(C)C	11.1 µM		

SMILES	IC50 [3]	IC50 [1]	IC50 [2]	further results
CC1(C)C(c2cccc(C(F)(F)F)c2)=C(c2nc3c(C(N)=O)cccc3[nH]2)C(C)(C)N1O	11.2 µM	60.9 µM	0.149 µM	
CC1(C)C=C(COc2ccc(-c3nc4c(C(N)=O)cccc4[nH]3)cc2)C(C)(C)N1O	13.2 µM	1.61 µM	0.564 µM	
CC1(C)C=C(c2ccc(-c3nc4c(C(N)=O)cccc4[nH]3)cc2)C(C)(C)N1O	7.2 µM	0.033 µM	0.078 µM	
CC1(C)C(Br)=C(c2nc3c(C(N)=O)cccc3[nH]2)C(C)(C)N1O	2.8 µM	8.21 µM	0.201 µM	
CC1(C)NC(C)(C)c2cc(-c3nc4c(C(N)=O)cccc4[nH]3)ccc21	140 µM	0.19 µM	0.45 µM	
CC1(C)C=C(c2nc3c(C(N)=O)cccc3[nH]2)CC(C)(C)N1	1.6 µM	0.098 µM		LD50 at 336 h [9]: 740 mg/kg
CC1(C)C(c2ccccc2)=C(c2nc3c(C(N)=O)cccc3[nH]2)C(C)(C)N1O	1.25 µM	0.24 µM	1.5 µM	
COC(=O)[C@@H]1[C@@H](c2nc3c(C(N)=O)cccc3[nH]2)C(C)(C)NC1(C)C	3.1 µM	0.33 µM	0.216 µM	
CC1(C)C(c2nc3c(C(N)=O)cccc3[nH]2)=C(c2cccc3c2oc2ccccc23)C(C)(C)N1O	5.3 µM	26.8 µM	1.8 µM	
CC1(C)C=C(c2nc3c(C(N)=O)cccc3[nH]2)C(C)(C)N1	2.1 µM	0.62 µM		LD50 at 336 h [9]: 620 mg/kg
COc1cc(-c2nc3c(C(N)=O)cccc3[nH]2)ccc1OCC1=CC(C)(C)N(O)C1(C)C	14.1 µM	10.1 µM	0.472 µM	
CC1(C)NC(C)(C)c2cc(-c3nc4c(C(N)=O)cccc4[nH]3)ncc21	150 µM	0.08 µM	0.47 µM	
CC1(C)c2cc(-c3nc4c(C(N)=O)cccc4[nH]3)sc2C(C)(C)N1O	27 µM	40 µM	3.4 µM	
